Experimental data taken from ChEMBL document CHEMBL4689842, “EUbOPEN Chemogenomics Library wave 1” (2021).

What was measured:
U2OS [1] = assay: Multiplex assay against U2OS; type: toxicity, cell-based; details: human
Outline: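 At seeding, live cells were stained with Hoechst33342, BioTracker Green Microtubule Cytoskeleton Dye, MitoTracker Red and Annexin V Alexa Fluor 680. After compound addition they were imaged on a CQ1 microscope at 37°C and 5% CO2, and CellPathfinder machine-learning gating sorted them into Hoechst high-intensity objects or normal cells, with normal cells further split into healthy, pyknosed or fragmented nuclei and pyknosed cells into mitotic or apoptotic. Tubulin, mitochondrial-mass and membrane-permeability phenotypes are given as per cents of cells with healthy nuclei.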

U2OS [2] = assay: Incucyte cell viability with U2OS; type: toxicity, cell-based; details: human, 10 µM, compound concentration 10 uM; note: filed as whole numbers so only -1 and 0 and 1 occur
[3] = 12 h, 1 µM, compound concentration 1 uM, replicate 1
[4] = 12 h, 1 µM, compound concentration 1 uM, replicate 2
[5] = 12 h, 10 µM, compound concentration 10 uM, replicate 1
[6] = 12 h, 10 µM, compound concentration 10 uM, replicate 2
[7] = 24 h, 1 µM, compound concentration 1 uM, replicate 1
[8] = 24 h, 1 µM, compound concentration 1 uM, replicate 2
[9] = 24 h, 10 µM, compound concentration 10 uM, replicate 1
[10] = 24 h, 10 µM, compound concentration 10 uM, replicate 2
[11] = 48 h, 1 µM, compound concentration 1 uM, replicate 1
[12] = 48 h, 1 µM, compound concentration 1 uM, replicate 2
[13] = 48 h, 10 µM, compound concentration 10 uM, replicate 1
[14] = 48 h, 10 µM, compound concentration 10 uM, replicate 2

For CCCn1c(=O)c2[nH]c(C34CC5CC(CC3C5)C4)nc2n(CCC)c1=O [ROLOFYLLINE], the “Population Apoptotic (%)” value (U2OS [1]; [3]) was 50%, the “Population Fragmented Nuclei (%)” value (U2OS [1]; [3]) was 14% and the “Population Healthy Nuclei (%)” value (U2OS [1]; [3]) was 77%. The “Population Hoechst High Intensity Objects (%)” value (U2OS [1]; [3]) was 7%, the “Population Membrane Permeable-Phenotype (%)” value (U2OS [1]; [3]) was 9% and the “Population Mitochondria Different-Phenotype (%)” value (U2OS [1]; [3]) was 8%. For the same molecule, the “Population Mitotic Cells (%)” value (U2OS [1]; [3]) was 50%, the “Population Normal (%)” value (U2OS [1]; [3]) was 92% and the “Population Pyknosed Nuclei (%)” value (U2OS [1]; [3]) was 8%. For the same molecule, the “Population Tubulin-Different-Phenotype (%)” value (U2OS [1]; [3]) was 18%, the “Total Cell Count” value (U2OS [1]; [3]) was 123 and the “Population Apoptotic (%)” value (U2OS [1]; [4]) was 71%. The “Population Fragmented Nuclei (%)” value (U2OS [1]; [4]) was 4%, the “Population Healthy Nuclei (%)” value (U2OS [1]; [4]) was 88% and the “Population Hoechst High Intensity Objects (%)” value (U2OS [1]; [4]) was 3%. For the same molecule, the “Population Membrane Permeable-Phenotype (%)” value (U2OS [1]; [4]) was 12%, the “Population Mitochondria Different-Phenotype (%)” value (U2OS [1]; [4]) was 15% and the “Population Mitotic Cells (%)” value (U2OS [1]; [4]) was 28%. For the same molecule, the “Population Normal (%)” value (U2OS [1]; [4]) was 96%, the “Population Pyknosed Nuclei (%)” value (U2OS [1]; [4]) was 7% and the “Population Tubulin-Different-Phenotype (%)” value (U2OS [1]; [4]) was 20%. For the same molecule, the “Total Cell Count” value (U2OS [1]; [4]) was 81, the “Population Apoptotic (%)” value (U2OS [1]; [5]) was 58% and the “Population Fragmented Nuclei (%)” value (U2OS [1]; [5]) was 7%. For the same molecule, the “Population Healthy Nuclei (%)” value (U2OS [1]; [5]) was 76%, the “Population Hoechst High Intensity Objects (%)” value (U2OS [1]; [5]) was 13% and the “Population Membrane Permeable-Phenotype (%)” value (U2OS [1]; [5]) was 32%. The “Population Mitochondria Different-Phenotype (%)” value (U2OS [1]; [5]) was 80%, the “Population Mitotic Cells (%)” value (U2OS [1]; [5]) was 41% and the “Population Normal (%)” value (U2OS [1]; [5]) was 86%. For the same molecule, the “Population Pyknosed Nuclei (%)” value (U2OS [1]; [5]) was 17%, the “Population Tubulin-Different-Phenotype (%)” value (U2OS [1]; [5]) was 97% and the “Population Apoptotic (%)” value (U2OS [1]; [6]) was 55%. For the same molecule, the “Population Fragmented Nuclei (%)” value (U2OS [1]; [6]) was 13%, the “Population Healthy Nuclei (%)” value (U2OS [1]; [6]) was 74% and the “Population Hoechst High Intensity Objects (%)” value (U2OS [1]; [6]) was 3%. The “Population Membrane Permeable-Phenotype (%)” value (U2OS [1]; [6]) was 46%, the “Population Mitochondria Different-Phenotype (%)” value (U2OS [1]; [6]) was 73% and the “Population Mitotic Cells (%)” value (U2OS [1]; [6]) was 44%. The “Population Normal (%)” value (U2OS [1]; [6]) was 96%, the “Population Pyknosed Nuclei (%)” value (U2OS [1]; [6]) was 12% and the “Population Tubulin-Different-Phenotype (%)” value (U2OS [1]; [6]) was 100%. For the same molecule, the “Total Cell Count” value (U2OS [1]; [6]) was 99, the “Population Apoptotic (%)” value (U2OS [1]; [7]) was 50% and the “Population Fragmented Nuclei (%)” value (U2OS [1]; [7]) was 9%. For the same molecule, the “Population Healthy Nuclei (%)” value (U2OS [1]; [7]) was 74%, the “Population Hoechst High Intensity Objects (%)” value (U2OS [1]; [7]) was 2% and the “Population Membrane Permeable-Phenotype (%)” value (U2OS [1]; [7]) was 5%. The “Population Mitochondria Different-Phenotype (%)” value (U2OS [1]; [7]) was 5%, the “Population Mitotic Cells (%)” value (U2OS [1]; [7]) was 50% and the “Population Normal (%)” value (U2OS [1]; [7]) was 97%. For the same molecule, the “Population Pyknosed Nuclei (%)” value (U2OS [1]; [7]) was 15%, the “Population Tubulin-Different-Phenotype (%)” value (U2OS [1]; [7]) was 10% and the “Total Cell Count” value (U2OS [1]; [7]) was 136. The “Population Apoptotic (%)” value (U2OS [1]; [8]) was 40%, the “Population Fragmented Nuclei (%)” value (U2OS [1]; [8]) was 7% and the “Population Healthy Nuclei (%)” value (U2OS [1]; [8]) was 88%. For the same molecule, the “Population Hoechst High Intensity Objects (%)” value (U2OS [1]; [8]) was 5%, the “Population Membrane Permeable-Phenotype (%)” value (U2OS [1]; [8]) was 6% and the “Population Mitochondria Different-Phenotype (%)” value (U2OS [1]; [8]) was 11%. For the same molecule, the “Population Mitotic Cells (%)” value (U2OS [1]; [8]) was 60%, the “Population Normal (%)” value (U2OS [1]; [8]) was 94% and the “Population Pyknosed Nuclei (%)” value (U2OS [1]; [8]) was 4%. The “Population Tubulin-Different-Phenotype (%)” value (U2OS [1]; [8]) was 15%, the “Total Cell Count” value (U2OS [1]; [8]) was 83 and the “Population Apoptotic (%)” value (U2OS [1]; [9]) was 60%. For the same molecule, the “Population Fragmented Nuclei (%)” value (U2OS [1]; [9]) was 13%, the “Population Healthy Nuclei (%)” value (U2OS [1]; [9]) was 60% and the “Population Hoechst High Intensity Objects (%)” value (U2OS [1]; [9]) was 10%. For the same molecule, the “Population Membrane Permeable-Phenotype (%)” value (U2OS [1]; [9]) was 38%, the “Population Mitochondria Different-Phenotype (%)” value (U2OS [1]; [9]) was 84% and the “Population Mitotic Cells (%)” value (U2OS [1]; [9]) was 39%. The “Population Normal (%)” value (U2OS [1]; [9]) was 89%, the “Population Pyknosed Nuclei (%)” value (U2OS [1]; [9]) was 26% and the “Population Tubulin-Different-Phenotype (%)” value (U2OS [1]; [9]) was 98%. The “Total Cell Count” value (U2OS [1]; [9]) was 105, the “Population Apoptotic (%)” value (U2OS [1]; [10]) was 56% and the “Population Fragmented Nuclei (%)” value (U2OS [1]; [10]) was 9%. For the same molecule, the “Population Healthy Nuclei (%)” value (U2OS [1]; [10]) was 58%, the “Population Hoechst High Intensity Objects (%)” value (U2OS [1]; [10]) was 5% and the “Population Membrane Permeable-Phenotype (%)” value (U2OS [1]; [10]) was 41%. For the same molecule, the “Population Mitochondria Different-Phenotype (%)” value (U2OS [1]; [10]) was 81%, the “Population Mitotic Cells (%)” value (U2OS [1]; [10]) was 43% and the “Population Normal (%)” value (U2OS [1]; [10]) was 94%. The “Population Pyknosed Nuclei (%)” value (U2OS [1]; [10]) was 31%, the “Population Tubulin-Different-Phenotype (%)” value (U2OS [1]; [10]) was 100% and the “Total Cell Count” value (U2OS [1]; [10]) was 120. The “Population Apoptotic (%)” value (U2OS [1]; [11]) was 72%, the “Population Fragmented Nuclei (%)” value (U2OS [1]; [11]) was 9% and the “Population Healthy Nuclei (%)” value (U2OS [1]; [11]) was 78%. The “Population Hoechst High Intensity Objects (%)” value (U2OS [1]; [11]) was 4%, the “Population Membrane Permeable-Phenotype (%)” value (U2OS [1]; [11]) was 2% and the “Population Mitochondria Different-Phenotype (%)” value (U2OS [1]; [11]) was 10%. The “Population Mitotic Cells (%)” value (U2OS [1]; [11]) was 27%, the “Population Normal (%)” value (U2OS [1]; [11]) was 95% and the “Population Pyknosed Nuclei (%)” value (U2OS [1]; [11]) was 12%. For the same molecule, the “Population Tubulin-Different-Phenotype (%)” value (U2OS [1]; [11]) was 10%, the “Total Cell Count” value (U2OS [1]; [11]) was 168 and the “Population Apoptotic (%)” value (U2OS [1]; [12]) was 43%. The “Population Fragmented Nuclei (%)” value (U2OS [1]; [12]) was 5%, the “Population Healthy Nuclei (%)” value (U2OS [1]; [12]) was 84% and the “Population Hoechst High Intensity Objects (%)” value (U2OS [1]; [12]) was 2%. The “Population Membrane Permeable-Phenotype (%)” value (U2OS [1]; [12]) was 8%, the “Population Mitochondria Different-Phenotype (%)” value (U2OS [1]; [12]) was 21% and the “Population Mitotic Cells (%)” value (U2OS [1]; [12]) was 56%. For the same molecule, the “Population Normal (%)” value (U2OS [1]; [12]) was 97%, the “Population Pyknosed Nuclei (%)” value (U2OS [1]; [12]) was 9% and the “Population Tubulin-Different-Phenotype (%)” value (U2OS [1]; [12]) was 17%. For the same molecule, the “Total Cell Count” value (U2OS [1]; [12]) was 103, the “Population Apoptotic (%)” value (U2OS [1]; [13]) was 69% and the “Population Fragmented Nuclei (%)” value (U2OS [1]; [13]) was 18%. The “Population Healthy Nuclei (%)” value (U2OS [1]; [13]) was 43%, the “Population Hoechst High Intensity Objects (%)” value (U2OS [1]; [13]) was 12% and the “Population Membrane Permeable-Phenotype (%)” value (U2OS [1]; [13]) was 35%. The “Population Mitochondria Different-Phenotype (%)” value (U2OS [1]; [13]) was 60%, the “Population Mitotic Cells (%)” value (U2OS [1]; [13]) was 30% and the “Population Normal (%)” value (U2OS [1]; [13]) was 87%. For the same molecule, the “Population Pyknosed Nuclei (%)” value (U2OS [1]; [13]) was 37%, the “Population Tubulin-Different-Phenotype (%)” value (U2OS [1]; [13]) was 96% and the “Total Cell Count” value (U2OS [1]; [13]) was 157. For the same molecule, the “Population Apoptotic (%)” value (U2OS [1]; [14]) was 66%, the “Population Fragmented Nuclei (%)” value (U2OS [1]; [14]) was 19% and the “Population Healthy Nuclei (%)” value (U2OS [1]; [14]) was 39%. The “Population Hoechst High Intensity Objects (%)” value (U2OS [1]; [14]) was 4%, the “Population Membrane Permeable-Phenotype (%)” value (U2OS [1]; [14]) was 81% and the “Population Mitochondria Different-Phenotype (%)” value (U2OS [1]; [14]) was 68%. The “Population Mitotic Cells (%)” value (U2OS [1]; [14]) was 33%, the “Population Normal (%)” value (U2OS [1]; [14]) was 95% and the “Population Pyknosed Nuclei (%)” value (U2OS [1]; [14]) was 40%. The “Population Tubulin-Different-Phenotype (%)” value (U2OS [1]; [14]) was 100%, the “Total Cell Count” value (U2OS [1]; [14]) was 168 and the “Growth Rate” value (U2OS [2]; 0 h, replicate number 1, timepoint 0 hours) was 1. For the same molecule, the “Growth Rate” value (U2OS [2]; 0 h, replicate number 2, timepoint 0 hours) was 0, the “Growth Rate” value (U2OS [2]; 6 h, replicate number 2, timepoint 6 hours) was 1 and the “Growth Rate” value (U2OS [2]; 12 h, replicate number 1, timepoint 12 hours) was 1. For the same molecule, the “Growth Rate” value (U2OS [2]; 18 h, replicate number 1, timepoint 18 hours) was 1 and the “Growth Rate” value (U2OS [2]; 24 h, replicate number 1, timepoint 24 hours) was 1.
